Measured values from ChEMBL document CHEMBL1124394, “Synthesis and biological evaluation of 14-alkoxymorphinans. 2. (-)-N-(cyclopropylmethyl)-4,14-dimethoxymorphinan-6-one, a selective mu opioid receptor antagonist” (J Med Chem, 1989).
Several values for one entry are separate records, joined by “and”; a condition that tells them apart may be missing. Equal entries are not always repeated.

Key:
[1] = target: Kappa-type opioid receptor (Mus musculus) (UniProt P33534); conditions: Vas deferens
[2] = target: Mu-type opioid receptor (Cavia porcellus) (UniProt P97266)
Mu-type opioid receptor (Cavia porcellus), sequence (P97266 whole entry): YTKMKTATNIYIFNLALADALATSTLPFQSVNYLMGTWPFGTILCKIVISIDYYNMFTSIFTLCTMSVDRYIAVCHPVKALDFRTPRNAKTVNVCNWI

[3] = test system: Oryctolagus cuniculus; assay: Percent change of rate in the respiratory activity was measured in rabbit at the 1 mg/kg dose given intravenously; assay type: functional; conditions: route intravenous
Outline: (§1)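 Rabbits were dosed iv in saline (1.5 mL/kg); 1 N HCl was sometimes added to dissolve the compound. Percent change (±SE) in respiratory volume and rate was recorded.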

[4] = target: Mu-type opioid receptor (Rattus norvegicus) (UniProt P33535); conditions: Vas deferens
Mu-type opioid receptor (Rattus norvegicus), sequence (P33535 whole entry): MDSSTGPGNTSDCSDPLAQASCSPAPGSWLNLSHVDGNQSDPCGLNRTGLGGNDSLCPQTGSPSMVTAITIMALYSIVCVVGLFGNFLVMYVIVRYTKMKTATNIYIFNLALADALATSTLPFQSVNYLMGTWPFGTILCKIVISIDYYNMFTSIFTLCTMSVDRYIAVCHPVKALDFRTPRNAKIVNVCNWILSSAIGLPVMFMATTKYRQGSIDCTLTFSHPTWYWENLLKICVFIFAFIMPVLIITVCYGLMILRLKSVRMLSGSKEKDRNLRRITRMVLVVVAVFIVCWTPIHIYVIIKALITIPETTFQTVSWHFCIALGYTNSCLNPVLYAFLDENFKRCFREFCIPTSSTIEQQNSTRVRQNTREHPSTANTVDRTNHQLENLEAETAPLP

[5] = target: Delta-type opioid receptor (Rattus norvegicus) (UniProt P33533); conditions: Vas deferens
Delta-type opioid receptor (Rattus norvegicus), sequence (P33533 whole entry): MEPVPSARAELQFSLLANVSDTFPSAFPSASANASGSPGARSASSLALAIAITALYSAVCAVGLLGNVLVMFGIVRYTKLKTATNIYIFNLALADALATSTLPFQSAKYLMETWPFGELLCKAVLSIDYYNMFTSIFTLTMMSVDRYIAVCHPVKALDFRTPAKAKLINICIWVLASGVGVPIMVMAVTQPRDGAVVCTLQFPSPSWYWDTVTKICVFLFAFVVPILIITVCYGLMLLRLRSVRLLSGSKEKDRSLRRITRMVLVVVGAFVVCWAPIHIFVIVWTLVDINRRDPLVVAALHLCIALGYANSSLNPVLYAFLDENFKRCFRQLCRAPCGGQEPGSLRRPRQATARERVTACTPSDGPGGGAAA

[6] = target: Kappa-type opioid receptor (Cavia porcellus) (UniProt P41144)
Kappa-type opioid receptor (Cavia porcellus), sequence (P41144 whole entry): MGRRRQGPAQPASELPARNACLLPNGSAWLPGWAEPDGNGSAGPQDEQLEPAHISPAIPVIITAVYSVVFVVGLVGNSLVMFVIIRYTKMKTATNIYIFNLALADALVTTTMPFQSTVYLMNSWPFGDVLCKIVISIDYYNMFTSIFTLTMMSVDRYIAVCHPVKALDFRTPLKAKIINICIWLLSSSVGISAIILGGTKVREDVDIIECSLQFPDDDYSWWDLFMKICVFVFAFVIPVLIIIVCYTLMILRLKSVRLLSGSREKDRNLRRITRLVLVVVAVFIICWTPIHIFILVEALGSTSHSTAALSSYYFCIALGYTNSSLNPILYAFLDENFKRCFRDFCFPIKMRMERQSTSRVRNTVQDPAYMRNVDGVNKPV

[7] = target: Delta-type opioid receptor (Mus musculus) (UniProt P32300); conditions: Vas deferens
Delta-type opioid receptor (Mus musculus), sequence (P32300 whole entry): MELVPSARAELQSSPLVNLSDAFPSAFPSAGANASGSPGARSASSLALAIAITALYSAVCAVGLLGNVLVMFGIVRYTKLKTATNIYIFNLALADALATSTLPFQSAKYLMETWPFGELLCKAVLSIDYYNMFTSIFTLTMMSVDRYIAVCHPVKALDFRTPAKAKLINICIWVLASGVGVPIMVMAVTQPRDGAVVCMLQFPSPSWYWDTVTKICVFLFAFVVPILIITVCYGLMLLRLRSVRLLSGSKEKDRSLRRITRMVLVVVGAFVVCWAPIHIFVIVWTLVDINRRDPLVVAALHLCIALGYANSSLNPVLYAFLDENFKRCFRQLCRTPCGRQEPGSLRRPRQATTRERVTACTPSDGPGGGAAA

[8] = target: Mu-type opioid receptor (Mus musculus) (UniProt P42866); conditions: Vas deferens
Mu-type opioid receptor (Mus musculus), sequence (P42866 whole entry): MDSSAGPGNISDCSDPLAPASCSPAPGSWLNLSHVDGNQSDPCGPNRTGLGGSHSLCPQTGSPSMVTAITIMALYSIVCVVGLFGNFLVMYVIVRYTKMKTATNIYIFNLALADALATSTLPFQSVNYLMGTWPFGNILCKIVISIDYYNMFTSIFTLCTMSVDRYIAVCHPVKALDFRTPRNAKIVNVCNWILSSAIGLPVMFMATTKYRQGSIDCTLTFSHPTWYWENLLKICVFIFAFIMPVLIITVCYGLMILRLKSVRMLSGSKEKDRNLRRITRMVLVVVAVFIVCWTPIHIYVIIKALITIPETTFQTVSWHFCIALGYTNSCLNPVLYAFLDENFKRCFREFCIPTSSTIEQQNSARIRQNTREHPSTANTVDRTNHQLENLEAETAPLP

[9] = test system: Oryctolagus cuniculus; assay: Percent change of volume in the respiratory activity was measured in rabbit at the 1 mg/kg dose given intravenously; assay type: functional; conditions: route intravenous
Outline: as §1

[10] = target: Opioid receptor (Rattus norvegicus, UniProt P33533+P34975+P33535); assay: Inhibition of [3H]naloxone binding to opioid receptor in presence of NaCl; assay type: protein assay
Outline: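 Rat (male F1-albino, 140–180 g) whole brain minus cerebellum, homogenised in ice-cold 50 mmol/L Tris-HCl pH 7.4 with NaCl, centrifuged 18000g 10 min and rehomogenised. Nonspecific binding defined with 1 μmol/L levallorphan. Competitor tested at ≥5 concentrations in duplicate, two independent runs. IC50 taken graphically or from a least-squares sigmoid fit.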

[11] = test system: Oryctolagus cuniculus; assay: Percent change of rate in the respiratory activity was measured in rabbit at the 0.1 mg/kg dose given intravenously; assay type: functional; conditions: route intravenous
Outline: as §1

[12] = test system: Mus musculus; assay: Percent reduction of analgesia induced by morphine at 10 mg/kg after sc administration was measured in mice; assay type: functional; conditions: route subcutaneous
Outline: (§2)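 Mice received the opioid agonist sc (morphine 10 mg/kg or U-50,488 15 mg/kg), then the test compound sc 20 min later in saline (10 mL/kg). Writhing was then induced with acetic acid. Read-out was percent reduction of agonist-induced analgesia.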

[13] = test system: Mus musculus; assay: Percent reduction of analgesia induced by U-50,488 at 15 mg/kg after sc administration was measured in mice; assay type: functional; conditions: route subcutaneous
Outline: as §2

[14] = test system: Oryctolagus cuniculus; assay: Percent change of volume in the respiratory activity was measured in rabbit at the 0.1 mg/kg dose given intravenously; assay type: functional; conditions: route intravenous
Outline: as §1

[15] = test system: Oryctolagus cuniculus; assay: Percent change of rate in the respiratory activity was measured in rabbit at 0.1 mg/kg dose given intravenously; assay type: functional; conditions: route intravenous
Outline: as §1

Kappa-type opioid receptor (Mus musculus), sequence (P33534 whole entry): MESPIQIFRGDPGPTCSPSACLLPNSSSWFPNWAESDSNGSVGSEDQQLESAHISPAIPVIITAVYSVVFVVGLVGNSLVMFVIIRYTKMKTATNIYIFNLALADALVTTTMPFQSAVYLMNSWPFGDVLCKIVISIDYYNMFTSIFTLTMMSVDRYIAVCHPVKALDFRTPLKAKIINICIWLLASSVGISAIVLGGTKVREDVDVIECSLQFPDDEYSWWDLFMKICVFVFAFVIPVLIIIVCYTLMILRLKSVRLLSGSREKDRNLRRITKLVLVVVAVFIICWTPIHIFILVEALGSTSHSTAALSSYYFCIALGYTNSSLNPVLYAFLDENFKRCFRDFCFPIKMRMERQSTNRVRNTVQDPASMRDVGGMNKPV

Structure (SMILES): COc1cccc2c1[C@]13CCN(CC4CC4)[C@H](C2)[C@]1(OC)CCC(=O)C3 [CYPRODIME]
- Ke [1]: 1550 nM
- Ke [2]: 31 nM
- Rate change [3]: -6.9%
- Ke [4]: 61.6 nM
- Ke [5]: 4.56 µM
- Ke [6]: 1160 nM
- Ke [7]: 6.11 µM
- Ke [8]: 55.4 nM
- Volume change [9]: 21%

Structure (SMILES): C=CCN1CC[C@]23CCCC[C@H]2[C@H]1Cc1ccc(O)cc13 [LEVALLORPHAN]
- IC50 [10]: 1.1 nM and 0.54 nM

Structure (SMILES): C=CCN1CC[C@]23c4c5ccc(O)c4O[C@H]2C(=O)CC[C@@]3(O)[C@H]1C5 [NALOXONE]
- Rate change [11]: 7.3%
- Reduction [12]: 87%
- Reduction [13]: 83%
- Volume change [14]: 23%

Structure (SMILES): O=C1CC[C@@]2(O)[C@H]3Cc4ccc(O)c5c4[C@@]2(CCN3CC2CC2)[C@H]1O5 [NALTREXONE]
- Reduction [12]: 94%
- Rate change [15]: 7.5%
- Reduction [13]: 19%
